Data on 17 molecules can be found in PMC8867604 (European journal of pharmacology, 2020).

What all share (assay type): cell-based, human
The subject of data set [1] is NF-κB. Kind of data set: NF-κB luciferase reporter assay, antagonists with TNFα stimulation. Particulars: for effect on NF-κB expression / effect on NF-κB pathway activity / mode of action on NF-κB signaling: TNFα stimulated, 24 h; for effect on NF-κB pathway activity: at low micromolar concentrations; for pEC50: Homo sapiens, HEK293, 24 h, read-out: EC50 (NF-kB reporter).

For data set [2], the system named is HEK293 cells. Particulars: for pIC50: Homo sapiens, HEK293, 24 h, read-out: IC50 (cell viability).
The test system of data set [3] is NF-κB. Put plainly: NF-κB luciferase reporter assay, agonists without TNFα. Particulars: HEK293 reporter cells, no TNFα, 24 h. The method, boiled down: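 HEK293 stable NF-κB GFP-luciferase reporter line grown in DMEM with 10% FBS and 1% pen/strep at 37°C, 5% CO2. Seeded 1x10^4/well (96-well) or 1x10^3/well (384-well) 12 h before dosing across a concentration range in fresh medium, with vehicle-only controls. Incubated 24 h, then luminescence read. Drug/vehicle luminescence ratio plotted against log10 concentration to derive EC50. Triplicate or quadruplicate doses, ≥3 experiments.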
For orientation: In a reporter assay the amount or activity of a reporter protein is the signal.

Data set [4] relates to MAF1329 ependymoma cells.
The mark [5] stands for this setting: at low or mid-range micromolar concentrations.
[6] abbreviates: at low micromolar concentrations.

pEC50, pIC50: −log10 of the molar value. Read-outs that look alike come from different tables or passages of the source. Residues, ends and D or L forms follow the SMILES beside them. *: point of attachment. Cbz = O=C(OCc1ccccc1)*; OtBu = CC(C)(C)O* Some results are limits rather than exact numbers.

With `Cc1ccc(S(=O)(=O)/C=C/C#N)cc1` [BAY 11–7082], in data set [1] (setting [5]), the “effect on NF-κB expression” value is listed as “agonistic effect”. Also, the cytotoxic effect result in data set [2] was “no cytotoxic effect”.

Take `CC(C)(C)c1ccc(S(=O)(=O)/C=C/C#N)cc1` [BAY 11–7085]: the “effect on NF-κB expression” value in data set [1] (setting [5]) is recorded as “agonistic effect”. In addition, the cytotoxic effect entry in data set [2] was “no cytotoxic effect”.

Take `CCNC(=O)[C@H]1O[C@@H](n2cnc3c(N)nc(NCCc4ccc(CCC(=O)O)cc4)nc32)[C@H](O)[C@@H]1O` [CGS 21680]: the NF-κB agonist effect entry in data set [3] is on record as “no effect”.

Take `Br.Cc1cc2nc(NCCCO)n(CC(=O)c3cc(C(C)(C)C)c(O)c(C(C)(C)C)c3)c2cc1C` [CID 2858522]: the “effect on NF-κB expression” value in data set [1] (setting [5]) is given as “agonistic effect”. Further, the cytotoxic effect entry in data set [2] is given as “no cytotoxic effect”.

For `COc1cc(O)cc(O)c1C(=O)/C=C/c1ccccc1` [Cardamonin], in data set [1], the “effect on NF-κB pathway activity” value is “act as agonists and increased pathway activity”. Moreover, in data set [2] (setting [6]), the “effect on cell viability” value was “without effecting cell viability”. Further, the “change in cell viability of MAF1329” value in data set [4] (C11orf95-RELA fusion positive ependymoma cell culture) is listed as “no change in cell viability”.

In general, pEC50 refers to the negative decadic logarithm of the EC50, by convention in mol/L. Usually pIC50 stands for −log10 of the IC50, conventionally taken in molar units. Turning to `CC1=C(O)C(=O)C=C2C1=CC=C1[C@@]2(C)CC[C@@]2(C)[C@@H]3C[C@](C)(C(=O)O)CC[C@]3(C)CC[C@]12C` [Celastrol], in data set [1], the pEC50 is 7.09; the “effect on NF-κB pathway activity” value was “act as agonists and increased pathway activity”. In addition, the pIC50 in data set [2] is 6.32. Moreover, in data set [2] (setting [6]), the “effect on cell viability” value is “without effecting cell viability”. Also, the pIC50 in data set [4] (Homo sapiens, read-out: IC50 (cell viability of MAF1329)) was 5.77.

Take `O=C(c1ccc(Nc2nccc(-c3cc4ccccc4s3)n2)cc1)N1CCC(N2CCCC2)CC1` [IKK-16]: the “effect on NF-κB expression” value in data set [1] (HEK-293 reporter cells) was “no specific effect”. The “effect on cell viability” value in data set [2] was “no specific effect”.

On to `O=C(Nc1cc(C(F)(F)F)cc(C(F)(F)F)c1)c1cc(Cl)ccc1O` [IMD 0354], for which the “mode of action on NF-κB signaling” value in data set [1] (HEK-293 reporter cells) is recorded as “work antagonistically”. In addition, the pEC50 in data set [1] is 6.53. Moreover, the pIC50 in data set [2] is 5.81. For the same molecule, the “effect on cell viability” value in data set [2] (at low concentrations) is given as “did not result in a decrease of cell viability”.

Consider `O=c1cc(-c2ccc(O)c(O)c2)oc2cc(O)cc(O)c12` [Luteolin], for which, in data set [1] (HEK-293 reporter cells), the “effect on NF-κB expression” value was “no specific effect”. Moreover, in data set [1], the pEC50 was 4.46. In data set [2], the pIC50 is below 4.00.

Take `C[C@]1(CO)CN(c2cc(C(=O)Nc3ccc4c(c3)-c3c(c(C(N)=O)nn3-c3ccc(F)cc3)CC4)c(Cl)cn2)C[C@@]1(C)CO` [PF-184]: in data set [1] (HEK-293 reporter cells), the “mode of action on NF-κB signaling” value is “work antagonistically”. The “effect on cell viability” value in data set [2] is reported as “did not result in a decrease of cell viability”.

As to `CC[C@H](C)[C@H](NC(=O)OCc1ccccc1)C(=O)N[C@@H](CCC(=O)OC(C)(C)C)C(=O)N[C@@H](C)C(=O)N[C@H](C=O)CC(C)C` [PSI] (Cbz-IE(OtBu)AL-aldehyde), the “effect on NF-κB pathway activity” value in data set [1] is “act as agonists and increased pathway activity”. Also, in data set [2], the “effect on cell viability” value was “without effecting cell viability”.

In the case of `Oc1cc(O)cc(/C=C/c2ccc(O)c(O)c2)c1` [Piceatannol], in data set [1], the pEC50 is below 4.00. Also, the “effect on NF-κB expression” value in data set [1] (setting [5]) is “agonistic effect”. In data set [2], the cytotoxic effect entry was “no cytotoxic effect” and the pIC50 is below 4.00.

As for `CS(=O)(=O)N1CCN(Cc2cc3nc(-c4cccc5[nH]ncc45)nc(N4CCOCC4)c3s2)CC1` [Pictalisib, 2-(1 H -Indazol-4-yl)-6-(4-methanesulfonyl-piperazin-1-ylmethyl)-4-morpholin-4-yl-thieno[3,2-d]pyrimidine], the pEC50 in data set [1] is 5.37. Further, in data set [2], the pIC50 is 5.13.

As to `CC(=O)O[C@@]12C[C@@H](C)[C@@]3(O)[C@@H](C=C(CO)C[C@]4(O)C(=O)C(C)=C[C@@H]34)[C@@H]1C2(C)C` [Prostratin], in data set [3], the “concentration at which NF-κB agonist activity was seen” value is 1000 nM.

Take `[O-][S+](c1ccccc1)c1ccc2nnnn2n1` (stereo not drawn) [Ro106–9920]: in data set [2], the “effect on cell viability” value was “did not result in a decrease of cell viability”.

On to `NC(=O)Nc1sc(-c2ccc(F)cc2)cc1C(N)=O` [TCPA-1, 2-[(Aminocarbonyl)amino]-5-(4-fluorophenyl)-3-thiophenecarboxamide], for which the pEC50 in data set [1] was above 9.00. In addition, the “effect on cell viability” value in data set [2] (at low concentrations) is reported as “did not result in a decrease of cell viability”.

Take `C=C(C)[C@@H]1CC[C@]2(C(=O)O)CC[C@]3(C)[C@H](CC[C@@H]4[C@@]5(C)CC[C@H](O)C(C)(C)[C@@H]5CC[C@]43C)[C@@H]12` [betulinic acid, Betulinic acid]: in data set [3], the “concentration at which NF-κB agonist activity was seen” value is reported as 100,000 nM.
